Test results as given in PMC8164216 (Pharmaceutical research, 2019).
Values joined by “and” are separate entries in the source; they are usually repeats but may differ in a detail not shown here. Equal values may be shown once. Marks after values point to notes of the source that are not given here.

Columns and labels:
MCT1 [1] = conditions: murine 4T1 cells; cited from earlier work
[2] = Compartmental PK modeling, full TMDD model; assay type: in vivo, Female BALB/c mice
MCT1 [3] = biological target: T1, MCT1 (Mus musculus, UniProt P53986); experiment: Full TMDD model; assay type: in vivo, Female BALB/c mice
T1 sequence (P53986 1-493): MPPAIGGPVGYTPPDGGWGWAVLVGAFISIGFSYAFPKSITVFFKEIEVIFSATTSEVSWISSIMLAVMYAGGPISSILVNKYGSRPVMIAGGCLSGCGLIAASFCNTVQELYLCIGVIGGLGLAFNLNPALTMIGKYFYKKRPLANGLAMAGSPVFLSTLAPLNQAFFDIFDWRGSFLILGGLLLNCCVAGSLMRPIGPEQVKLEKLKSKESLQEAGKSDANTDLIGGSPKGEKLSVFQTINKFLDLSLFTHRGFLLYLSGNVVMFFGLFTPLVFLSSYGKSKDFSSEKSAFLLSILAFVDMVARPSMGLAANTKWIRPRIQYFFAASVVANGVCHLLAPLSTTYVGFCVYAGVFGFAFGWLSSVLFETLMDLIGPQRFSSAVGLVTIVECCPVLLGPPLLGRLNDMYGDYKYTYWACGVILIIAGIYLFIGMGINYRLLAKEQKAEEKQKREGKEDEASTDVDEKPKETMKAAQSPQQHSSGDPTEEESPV
T1 sequence (P18572 140-389 partner limits assumed): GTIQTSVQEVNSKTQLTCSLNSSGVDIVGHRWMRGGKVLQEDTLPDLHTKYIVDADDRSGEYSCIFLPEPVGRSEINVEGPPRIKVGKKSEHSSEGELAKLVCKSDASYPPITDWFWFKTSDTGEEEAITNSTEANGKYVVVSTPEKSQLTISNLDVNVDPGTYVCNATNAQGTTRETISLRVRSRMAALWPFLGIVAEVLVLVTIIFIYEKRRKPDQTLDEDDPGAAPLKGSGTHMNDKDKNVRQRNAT

[4] = breast tumor xenograft study; cited from earlier work
MCT1 [5] = conditions: cited from earlier work
MCT2 = conditions: to a lesser extent than MCT1; cited from earlier work
[6] = Compartmental PK modeling with enterohepatic cycling and M-M elimination; assay type: in vivo, Female BALB/c mice; conditions: for Vp: simultaneous fit of IV and oral data; for Vmax / Km: M-M elimination; for CLb: clearance to bile compartment; for Km: female, BALB/c, mouse, plasma, other: intravenous and oral, fitted simultaneously
How it was run: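 Female BALB/c mice (18–20 g) got the test compound in 20% w/v cyclodextrin in normal saline, by tail-vein IV (10, 50, 100 mg/kg) or oral gavage (100 mg/kg). Terminal cardiac blood (isoflurane, lithium heparin; n = 3–4/time point) was taken to 24 h, and plasma was assayed by LC/MS/MS. Naïve-pooled IV and oral data were fitted together by maximum likelihood to enterohepatic-cycling models with lag time and Michaelis-Menten elimination.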

[7] = Pharmacokinetic study in mice, non-compartmental analysis; assay type: in vivo, Female BALB/c mice
How it was run: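 Mice were dosed IV by tail vein (10, 50, 100 mg/kg) or by oral gavage (100 mg/kg), in 20% w/v cyclodextrin-saline. Plasma from terminal cardiac puncture (n = 3–4/time point; 15 min–24 h IV, 10 min–24 h oral) was quantified by LC/MS/MS (LLOQ 0.15 ng/mL). Naïve-pooled non-compartmental analysis assumed 19 g body weight. AUC was by trapezoidal method, extrapolated to infinity. Fold change is relative to the 10 mg/kg IV dose.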

[8] = female, BALB/c, mouse, plasma, iv, 10 mg/kg
[9] = female, BALB/c, mouse, plasma, iv, 50 mg/kg
[10] = female, BALB/c, mouse, plasma, iv, 100 mg/kg
[11] = female, BALB/c, mouse, plasma, po, 100 mg/kg

- ka ([2]; Model C): 34.4 ± 4.80 (14.0) h^−1
- kpt ([2]; Model C): 0.302 ± 0.074 (24.7) h^−1
- ktp ([2]; Model C): 0.452 ± 0.041 (9.12) h^−1
- Vp ([2]; Model C (full TMDD model), fixed): 2.04 ml and 2.04 (Fixed) ml
- kon (MCT1 [3]; Model C, converted based on the molecular weight): 6.21 ± 5.92 (95. 3) μM^−1 h^−1
- koff (MCT1 [3]; mouse): 0.00641 s⁻¹
- CLd ([6]; Model A): 0.332 ± 0.064 (19.3) ml/h
- F ([6]; Model A): 1.00 ± 0.003 (0.32)
- ka ([6]; Model A): 3.39 ± 1.11 (32.7) h^−1
- Vp ([6]; Model A (EHC model)): 48.6 ± 5.86 (12.1) ml
- Vmax ([6]; Model A): 26.4 ± 8.30 (31.7) μg/h
- CLb ([6]; Model A): 0.529 ± 0.074 (13.9) ml/h
- ko ([6]; Model A, first-order rate constant of release from bile): 0.0015 ± 0.0004 ^a (29.0) h^−1
- Tlag ([6]; Model A, fixed in final estimation): 5.92 (Fixed) h
- CLd ([6]; Model B): 0.023 ± 0.003 (11.1) ml/h
- F ([6]; Model B): 0.998 ± 0.003 (0.31)
- ka ([6]; Model B): 5.13 ± 1.98 (38.6) h^−1
- Vp ([6]; Model B (simplified EHC model)): 55.8 ± 5.20 (9.35) ml
- Tlag.iv ([6]; Model B, IV): 6.00 ± 0.0006 (0.01) h
- Vmax ([6]; Model B): 411 ± 42.0 (10.3) μg/h
- CLb ([6]; Model B): 0.178 ± 0.019 (10.8) ml/h
- Tlag.po ([6]; Model B, oral): 5.90 ± 0.06 (1.05) h
- ko ([6]; Model B, zero-order rate constant of release from bile): 0.386 ± 0.146 ^b (37.9) ng/h
- Km ([6]; Model A): 9.59 ± 4.63 µg/mL
- Km ([6]; Model B): 385 ± 58 µg/mL
- Vc/F ([7]; IV 10 mg/kg, mice (19 g)): 53.4 mL
- AUC0−∞, fold change from the lowest IV dose ([7]; IV 50 mg/kg vs 10 mg/kg): 8.36 fold
- CL, fold change from the lowest IV dose ([7]; IV 50 mg/kg vs 10 mg/kg): 0.50 fold
- Cmax, fold change from the lowest IV dose ([7]; IV 50 mg/kg vs 10 mg/kg): 7.49 fold
- Vss, fold change from the lowest IV dose ([7]; IV 50 mg/kg vs 10 mg/kg): 0.58 fold
- t1/2, fold change from the lowest IV dose ([7]; IV 50 mg/kg vs 10 mg/kg): 0.89 fold
- λz, fold change from the lowest IV dose ([7]; IV 50 mg/kg vs 10 mg/kg): 1.12 fold
- Vc/F ([7]; IV 50 mg/kg, mice (19 g)): 31.0 mL
- AUC0−∞, fold change from the lowest IV dose ([7]; IV 100 mg/kg vs 10 mg/kg): 17.5 fold
- CL, fold change from the lowest IV dose ([7]; IV 100 mg/kg vs 10 mg/kg): 0.47 fold
- Cmax, fold change from the lowest IV dose ([7]; IV 100 mg/kg vs 10 mg/kg): 13.6 fold
- Vss, fold change from the lowest IV dose ([7]; IV 100 mg/kg vs 10 mg/kg): 0.65 fold
- t1/2, fold change from the lowest IV dose ([7]; IV 100 mg/kg vs 10 mg/kg): 0.87 fold
- λz, fold change from the lowest IV dose ([7]; IV 100 mg/kg vs 10 mg/kg): 1.16 fold
- Vc/F ([7]; IV 100 mg/kg, mice (19 g)): 34.6 mL
- AUC(0-inf) [7, 8]: 4940 ng·h/mL
- Cmax [7, 8]: 4020 ng/mL
- Vd [7, 8]: 0.0442 L
- clearance [7, 8]: 0.773 mL/min
- concentration at 24 h [7, 8]: 0.285 ng/mL
- half-life [7, 8]: 2.91 h
- k el [7, 8]: 6.61e-05 s⁻¹
- AUC(0-inf) [7, 9]: 41300 ng·h/mL
- Cmax [7, 9]: 30100 ng/mL
- Vd [7, 9]: 0.0256 L
- clearance [7, 9]: 0.383 mL/min
- half-life [7, 9]: 2.6 h
- k el [7, 9]: 7.39e-05 s⁻¹
- AUC(0-inf) [7, 10]: 86400 ng·h/mL
- Cmax [7, 10]: 54500 ng/mL
- Vd [7, 10]: 0.0286 L
- clearance [7, 10]: 0.367 mL/min
- half-life [7, 10]: 2.51 h
- k el [7, 10]: 7.64e-05 s⁻¹
- bioavailability ([7]; female, BALB/c, mouse, plasma, oral, 100 mg/kg): 82.7%
- AUC(0-inf) [7, 11]: 71400 ng·h/mL
- Cmax [7, 11]: 30300 ng/mL
- Tmax [7, 11]: 0.333 h
- half-life [7, 11]: 4.46 h
- k el [7, 11]: 4.33e-05 s⁻¹
- CL/F ([7]; oral 100 mg/kg, mice (19 g)): 26.6 mL/h
- Vc/F ([7]; oral 100 mg/kg, mice (19 g)): 171 mL
Compound: Cc1[nH]nc(C(F)(F)F)c1Cc1sc2c(c1C(=O)N1C[C@](C)(O)CO1)c(=O)n(C)c(=O)n2C(C)C [AZD3965, 5-[(4S)-4-hydroxy-4-methyl-1,2-oxazolidine-2-carbonyl]-1-isopropyl-3-methyl-6-{[3-methyl-5-(trifluoromethyl)-2H-pyrazol-4-yl]methyl}thieno[2,3-d]pyrimidine-2,4-dione]
- duration of inhibition of L-lactate uptake (MCT1 [1]): up to 5 h
- pre-incubation period for maximal inhibition of L-lactate uptake (MCT1 [1]): 5 min
- Rtotal (total transporter concentration) (MCT1 [3]; Model C): 54.8 ± 4.90 μg/ml and 54.8 ± 4.90 (8.92) μg/ml
- concentration in 4T1 tumor versus plasma [4]: 25.5 fold
- Ki (MCT1 [5]): 1.6 nM
- activity against MCT2 (MCT2): some activity
